Experimental data from different studies.
Target: Serine/threonine-protein kinase Sgk3 (SGK3, Homo sapiens, UniProt Q96BR1)
Sequence (Q96BR1 1-496, as in one of the studies): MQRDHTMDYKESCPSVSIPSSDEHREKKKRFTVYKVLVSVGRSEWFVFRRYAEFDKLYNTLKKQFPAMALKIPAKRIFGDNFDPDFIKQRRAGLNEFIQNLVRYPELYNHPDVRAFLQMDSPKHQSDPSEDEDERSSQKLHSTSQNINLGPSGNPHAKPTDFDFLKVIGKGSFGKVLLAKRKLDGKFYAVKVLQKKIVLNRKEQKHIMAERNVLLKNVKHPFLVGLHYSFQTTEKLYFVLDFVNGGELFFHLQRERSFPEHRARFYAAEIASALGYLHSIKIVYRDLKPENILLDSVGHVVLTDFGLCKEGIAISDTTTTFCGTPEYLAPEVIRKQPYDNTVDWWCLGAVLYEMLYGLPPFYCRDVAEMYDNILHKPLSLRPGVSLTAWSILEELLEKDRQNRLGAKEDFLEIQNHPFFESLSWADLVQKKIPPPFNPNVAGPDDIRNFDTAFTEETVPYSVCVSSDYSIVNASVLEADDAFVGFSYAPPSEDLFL

Compound | assay | conditions | quantity | value
Cn1nc(C(F)(F)F)cc1-c1cnc(N2CCc3cc(S(=O)(=O)Nc4c(F)cc(Cl)cc4F)cc(N4CCCC4=O)c32)nc1 | cell-free assay, competition with immobilised ligand | 1 µM | remaining binding | 78%
CNC(=O)c1cc(Oc2ccc(NC(=O)Nc3ccc(Cl)c(C(F)(F)F)c3)cc2)ccn1 | enzyme activity, inhibitor | 10 µM | inhibition | 11%
CCS(=O)(=O)c1cc2cc(C[C@@](O)(CC(C)(C)c3ccc(F)cc3C(N)=O)C(F)(F)F)[nH]c2cn1 | cell-free assay, competition with immobilised ligand | 1 µM | remaining binding | 79%
COc1cc(Cl)c(C(=O)N[C@@H](CN[C@H]2CC[C@@H](N)CC2)Cc2ccc(C#N)cc2)cc1-c1ccc(CN[C@H](C)c2ccc(C)cc2)o1 | enzyme activity, inhibitor | 1 µM | remaining activity | 83%
Nc1ncnc2occ(-c3ccc(NC(=O)Nc4cc(C(F)(F)F)ccc4F)cc3)c12 | cell-free assay, inhibitor | 20 µM | remaining signal | 6.6%
Oc1cccc(-c2nc(N3CCOCC3)c3oc4ncccc4c3n2)c1 | cell-free assay | 0.5 µM | remaining signal | 95.8%
CCc1ccccc1C(=O)Nc1n[nH]c2c(C)c(F)c(C3C(C#N)=C(C)N(C)C(C)=C3C#N)cc12 | cell-free assay, competition with immobilised ligand | 1 µM | remaining binding | 91%
O=C1NC(=O)c2cc(Nc3ccc(F)cc3)c(Nc3ccc(F)cc3)cc21 | cell-free assay | 0.5 µM | remaining signal | 102%
CO[C@@H](C)c1c(Nc2ccc([C@H](N(C)C(=O)C3CCS(=O)(=O)CC3)C(F)(F)F)cc2)cnc2cc(Cl)nn12 | cell-free assay, competition with immobilised ligand | 1 µM | remaining binding | 100%
COc1cc2ncnc(Nc3ccc(Oc4ccccc4)cc3C)c2cc1OC | enzyme activity, inhibitor | 1 µM | inhibition | 0%
Cc1ccc(Nc2nccc(N(C)c3ccc4c(C)n(C)nc4c3)n2)cc1S(N)(=O)=O | enzyme activity, inhibitor | 0.3 µM | inhibition | 10%
Cc1ccc(C(=O)Nc2ccc(CN3CCN(C)CC3)c(C(F)(F)F)c2)cc1C#Cc1cnc2cccnn12 | enzyme activity, inhibitor | 23.5 nM | remaining activity | 70%
CS(=O)(=O)CCNCc1ccc(-c2ccc3ncnc(Nc4ccc(OCc5cccc(F)c5)c(Cl)c4)c3c2)o1 | cell-free assay | 0.5 µM | remaining signal | 102%
CCCCNc1ncc2c(-c3ccc(F)cc3)nn(C[C@H]3CC[C@H](N)CC3)c2n1 | target engagement in cells, inhibitor, chemoproteomics | 20 mM | inhibition | -2.1%
CNC(=O)c1ccc(Nc2ncc(C(F)(F)F)c(NCc3nccnc3N(C)S(C)(=O)=O)n2)cc1 | cell-free assay, competition with immobilised ligand | 0.1 µM | remaining binding | 85%
O=C(Nc1cnn(-c2csc(C(=O)NC3COC3)c2)c1)Nc1ccccc1Cl | enzyme activity, inhibitor | 5 µM | remaining activity | 93.8%
CCOc1cc(-c2nncn2C)ccc1Nc1ncc2cc(C)nc(NCC(C)(C)C)c2n1 | enzyme activity, inhibitor, FRET | 1 µM | inhibition | < 15%
O=C1Nc2ccc(Cl)cc2C1=Cc1cc(Cl)c(O)c(Cl)c1 | cell-free assay | 0.5 µM | remaining signal | 98.6%
CC/C(=N\NC(=O)NCc1cccc(O)c1)c1ccc(O)c(C)c1O | enzyme activity, inhibitor | 0.1 µM | inhibition | 83.9%
CNCc1ccccc1-c1csc([C@@H](C)Nc2nc(C)nc3cc(OC)c(OC)cc23)c1 | cell-free assay, competition with immobilised ligand | 1 µM | remaining binding | 78%
Cc1ccc(NC(=O)c2ccc(C)c(C(F)(F)F)c2)cc1C#Cc1nn(C2CCC(O)CC2)c2ncnc(N)c12 (stereo not drawn) | cell-free assay | 10 µM | remaining signal | 98%
CCN(CC)c1ccc(C2=NNC(=O)CC2C)cc1[N+](=O)[O-] (stereo not drawn) | enzyme activity, inhibitor | 10 µM | remaining activity | 114%
Cc1nc(C2CCN(C(=O)c3ccc(OC(F)(F)F)cc3N)CC2)c2ncc(N3CCN(C)CC3)cc2n1 | cell-free assay, competition with immobilised ligand | 1 µM | remaining binding | 93%
CC(C)(C)c1nc2c(s1)c1nc(N)ncc1c1ccc(NS(=O)(=O)c3c(F)cccc3F)c(F)c12 | enzyme activity, inhibitor, radiometric | 1 µM | remaining activity | 89%
